Several values for one entry are separate records, joined by “and”; a condition that tells them apart may be missing. Equal values may be shown once.
Columns and labels:
[1] = (§1) Effect on Maxi-K-Mediated outward current in Xenopus laevis oocytes expressing cloned mSlo maxi-K channels at 20 uM; type: functional, Oocyte
Procedure, shortened: (§2)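 Two-electrode voltage clamp on Xenopus oocytes expressing cloned mSlo. Steps of 500–750 ms ran from a holding potential of -60 to +140 mV in 20 mV increments, without and with compound at 20 μM in the chamber. Each experiment ended with 10 min of 50 nM iberiotoxin, and that residual current was subtracted. The IbTx-sensitive current is given as % of drug-free control, from at least five oocytes.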

[2] = as §1; type: functional, Mus musculus, Oocyte; procedure, shortened: as §2
Rattus norvegicus [3] = experiment: Brain level concentration after IV administration (4.6 mg/kg) in male rats at 0.25 hours; type: functional, organism-based
Procedure, shortened: (§3)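 Male Sprague–Dawley rats (ca. 225 g) got a tail-vein bolus of 2 mL/kg. Three animals per group were killed by CO2 at 0.25 and 2 h. Whole brain and blood were taken. Brain homogenates and plasma were extracted with CH3CN and assayed by HPLC with UV detection at 290 nm. Plasma is given in μg/mL and brain in μg/g wet weight, as mean ± SD.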

Rattus norvegicus [4] = experiment: Brain level concentration after IV administration (4.6 mg/kg) in male rats at 2 hours; type: functional, organism-based; procedure, shortened: as §3
Rattus norvegicus [5] = experiment: Plasma level concentration after IV administration (4.6 mg/kg) in male rats at 0.25 hours; type: functional, organism-based; procedure, shortened: as §3
Rattus norvegicus [6] = experiment: Plasma level concentration after IV administration (4.6 mg/kg) in male rats at 2 hours; type: functional, organism-based; procedure, shortened: as §3
Rattus norvegicus [7] = experiment: Neocortical infarct volume after IV administration (2 hr post-MCAO) in 9 rats by method A at the dose 10.0 mg/kg; Toxic at 10.0% reduction level; details: in vivo
Rattus norvegicus [8] = species on record: Rattus norvegicus; experiment: Electrically stimulated [3H]-glutamate release in hippocampal slices; type: functional, Hippocampus
Procedure, shortened: (§4)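 Hippocampal wedges (350 μm) from male Sprague–Dawley rats were washed in Krebs buffer with adenosine deaminase. They were loaded with 5 μCi [3H]-glutamate for 30 min at 37 °C, then superfused and collected as 5 min fractions. Release was evoked by field stimulation (35 mA, 10 Hz, 2 ms pulses, 1 min) at fractions 3 (S1) and 13 (S2). Compound was present from 30 min before S2. Data are S2/S1 ratios, analysed by ANOVA with Newman–Keuls.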

Rattus norvegicus [9] = experiment: Neocortical infarct volume after IV administration (2 hr post-MCAO) in 9 rats by method B at the dose 0.1 mg/kg; type: functional
Rattus norvegicus [10] = experiment: Neocortical infarct volume after intraperitoneal administration (2 hr post-MCAO) in 9 rats by method A at the dose 10 mg/kg
Rattus norvegicus [11] = experiment: Neocortical infarct volume after IV administration (2 hr post-MCAO) in 9 rats by method A at the dose 0.1 mg/kg; type: functional
Procedure, shortened: (§5)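 Left MCA was permanently occluded by a subtemporal approach in male SHR (240–350 g) under ketamine/xylazine, with temperature kept at 36–38 °C. A single tail-vein bolus was given 2 h after occlusion, in vehicle of 2% DMSO and 98% propylene glycol. At 24 h the brain was perfused with 3% TTC, incubated 30 min at 37 °C and fixed. Neocortical infarct volume (mm3) was measured by planimetry of 2 mm slices and reported as mean (SE) and % reduction versus vehicle.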

Rattus norvegicus [12] = experiment: Neocortical infarct volume after IV administration (2 hr post-MCAO) in 9 rats by method B at the dose 0.01 mg/kg
Rattus norvegicus [13] = experiment: Neocortical infarct volume after IV administration (2 hr post-MCAO) in 9 rats by method A at the dose 0.03 mg/kg; type: functional; procedure, shortened: as §5
Rattus norvegicus [14] = experiment: Neocortical infarct volume after intraperitoneal administration (2 hr post-MCAO) in 11 rats by method B at the dose level 10(mg/kg).; type: functional
Procedure, shortened: (§6)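 Permanent left MCA occlusion in male SHR (240–350 g) under ketamine/xylazine, at 36–38 °C. Compound was given intraperitoneally 2 h after occlusion in 2% DMSO/98% propylene glycol. At 24 h, infarcts were stained with 3% TTC perfusion, slices were cut at 2 mm, and neocortical infarct volume was measured by planimetry. Results are given as mean (SE) and % reduction versus vehicle from the same study.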

Rattus norvegicus [15] = experiment: Neocortical infarct volume after intraperitoneal administration (2 hr post-MCAO) in 11 rats by method B at the dose level 20(mg/kg).; type: functional; procedure, shortened: as §6
[16] = Effect on Maxi-K mediated outward current in Xenopus laevis oocytes expressing cloned mSlo maxi-K channels at 20 uM; type: functional, Mus musculus, Oocyte; procedure, shortened: as §2
Rattus norvegicus [17] = experiment: Neocortical infarct volume after IV administration (2 hr post-MCAO) in 13 rats by method A at the dose 5.0 mg/kg; type: functional; procedure, shortened: as §5
Rattus norvegicus [18] = experiment: Neocortical infarct volume after IV administration (2 hr post-MCAO) in 13 rats by method A at the dose 1.0 mg/kg; type: functional; procedure, shortened: as §5
Rattus norvegicus [19] = experiment: Neocortical infarct volume after IV administration (2 hr post-MCAO) in 13 rats by method A at the dose 10.0 mg/kg; type: functional; procedure, shortened: as §5
Rattus norvegicus [20] = species on record: Rattus norvegicus; experiment: Electrically stimulated [3H]glutamate release in hippocampal slices; type: functional, Hippocampus; procedure, shortened: as §4

| SMILES | Increase [1] | further results |
| --- | --- | --- |
| COc1ccc(Cl)cc1[C@]1(O)C(=O)Nc2cc(C(F)(F)F)ccc21 (stereo in doubt; (-)-7c) | 116% | – |
| O=C1Nc2ccc([N+](=O)[O-])cc2C1(O)c1cc(Cl)ccc1O (configuration not stated) | 78% | – |
| CN1CCN(c2ccc(O)c(C3(O)C(=O)Nc4cc(C(F)(F)F)ccc43)c2)CC1 (configuration not stated) | 91% | – |
| O=C1Nc2ccccc2C1(O)c1cc(Cl)ccc1O (configuration not stated) | 95% | – |
| O=C1Nc2cc(C(F)(F)F)ccc2C1(O)c1ccccc1 (configuration not stated) | 87% | – |
| O=C1Nc2cc(C(F)(F)F)ccc2C1(O)c1cc(-c2ccccc2)ccc1O (configuration not stated) | 106% | – |
| COc1ccc(O)c(C2(O)C(=O)Nc3cc(C(F)(F)F)ccc32)c1 (configuration not stated) | 81% | – |
| O=C1Nc2cc(C(F)(F)F)ccc2C1(O)c1c(O)ccc2ccccc12 (configuration not stated) | 116% | – |
| Nc1cc(O)c(C2(O)C(=O)Nc3cc(C(F)(F)F)ccc32)cc1Cl (configuration not stated) | – | Increase [2]: 94% |
| O=C1Nc2cc(C(F)(F)F)ccc2C1(O)c1cc(Cl)cc(Cl)c1O (configuration not stated) | 108% | – |
| Nc1ccc(C2(O)C(=O)Nc3cc(C(F)(F)F)ccc32)c(O)c1 (configuration not stated) | – | Increase [2]: 92% |
| O=C1Nc2c(C(F)(F)F)cccc2C1(O)c1cc(Cl)ccc1O (configuration not stated) | 122% | – |
| Cc1ccc(O)c(C2(O)C(=O)Nc3cc(C(F)(F)F)ccc32)c1 (configuration not stated) | 106% | – |
| O=C1Nc2cc(C(F)(F)F)ccc2C1(O)c1cc(I)ccc1O (configuration not stated) | 107% | – |
| Cc1ccc2c(c1)C(O)(c1cc(Cl)ccc1O)C(=O)N2 (configuration not stated) | 100% | – |
| O=C1Nc2cc(C(F)(F)F)ccc2C1(O)c1cccc(Cl)c1O (configuration not stated) | 116% | – |
| O=C1Nc2cc(C(F)(F)F)ccc2[C@@]1(O)c1cc(Cl)ccc1O | 123% | – |
| O=c1[nH]c2cc(C(F)(F)F)ccc2n1-c1cc(Cl)ccc1O | 132% | – |
| O=C1Nc2cc(C(F)(F)F)ccc2C1(O)c1cc(Cl)ccc1O (single isomer, unassigned; (-)) | 141% | – |
| O=C1Nc2cc(C(F)(F)F)ccc2C1(O)c1cccc(Cl)c1 (configuration not stated) | 97% | – |
| O=C1Nc2cc(C(F)(F)F)ccc2C1(O)c1ccc(C(F)(F)F)cc1O (configuration not stated) | 108% | – |

| SMILES | Increase [1] | further results |
| --- | --- | --- |
| COc1ccc(Cl)cc1C1C(=O)Nc2cc(C(F)(F)F)ccc21 (configuration not stated) | 110% | – |
| O=C1Nc2cc(C(F)(F)F)ccc2C1(O)c1ccc(Cl)cc1O (configuration not stated) | 93% | – |
| COc1ccc(Cl)cc1C1(O)C(=O)Nc2cc(C(F)(F)F)ccc21 (racemic) | 120% | – |
| O=C1Nc2cc(C(F)(F)F)ccc2C1(O)c1cc(Br)ccc1O (configuration not stated) | 89% | – |
| O=C1Nc2cc(C(F)(F)F)ccc2C1(O)c1ccccc1O (configuration not stated) | 90% | – |
| O=C1Nc2cc(C(F)(F)F)cc(C(F)(F)F)c2C1(O)c1cc(Cl)ccc1O (configuration not stated) | 127% | – |
| O=C1Nc2cc(C(F)(F)F)ccc2C1(O)c1cc(C(F)(F)F)ccc1O (configuration not stated) | 130% | – |
| O=C1Nc2ccc(F)cc2C1(O)c1cc(Cl)ccc1O (configuration not stated) | 106% | – |
| COc1ccc(Cl)cc1[C@]1(O)C(=O)Nc2cc(C(F)(F)F)ccc21 (stereo in doubt; (+)-7c) | 117% | – |
| O=C1Nc2cc(C(F)(F)F)ccc2C1(O)c1cc(Cl)ccc1O (racemic) [listing 1 of 2 here] | – | Concentration (Rattus norvegicus [3]): 1.34 µg/g; Concentration (Rattus norvegicus [4]): 0.87 µg/g; Concentration (Rattus norvegicus [5]): 1.2 µg/mL; Concentration (Rattus norvegicus [6]): 0.231 µg/mL |
| O=C1Nc2cc(C(F)(F)F)ccc2C1(O)c1cc(F)ccc1O (configuration not stated) | 97% | – |
| O=C1Nc2cc(C(F)(F)F)ccc2C1c1cc(Cl)ccc1O (racemic) | – | Concentration (Rattus norvegicus [3]): 2.4 µg/g; Increase [2]: 164%; Toxic (Rattus norvegicus [7]): Toxic; Control (Rattus norvegicus [8]): 71%; Reduction (Rattus norvegicus [9]): 4% and 12%; Reduction (Rattus norvegicus [10]): 26%; Reduction (Rattus norvegicus [11]; 0.1 mg/kg): 9% and 0% and 6%; Increase (Rattus norvegicus [12]): -7%; Concentration (Rattus norvegicus [4]): 0.23 µg/g; Reduction (Rattus norvegicus [13]): 18%; Reduction (Rattus norvegicus [14]): 24%; Concentration (Rattus norvegicus [5]): 3.3 µg/mL; Reduction (Rattus norvegicus [15]): 9%; Concentration (Rattus norvegicus [6]): 0.28 µg/mL |
| O=C1Nc2ccc(C(F)(F)F)cc2C1(O)c1cc(Cl)ccc1O (configuration not stated) | 108% | – |
| O=C1Nc2cccc(C(F)(F)F)c2C1(O)c1cc(Cl)ccc1O (configuration not stated) | 127% | – |
| COc1ccc(Cl)cc1C1(O)C(=O)Nc2ccc(C(F)(F)F)cc21 (configuration not stated) | – | Increase [16]: 109% |
| O=C1Nc2ccccc2C1c1cc(Cl)ccc1O (configuration not stated) | 139% | – |
| O=C1Nc2cc(C(F)(F)F)ccc2C1(O)c1cc(Cl)ccc1O (racemic) [listing 2 of 2 here] | 131% | Reduction (Rattus norvegicus [17]): 10%; Reduction (Rattus norvegicus [18]): 10%; Reduction (Rattus norvegicus [11]): 4%; Reduction (Rattus norvegicus [19]): 4%; Control (Rattus norvegicus [20]): 89% and 93% |
| O=C1Nc2cc(C(F)(F)F)ccc2C1(O)c1cc(Cl)cc(I)c1O (configuration not stated) | 124% | – |
| O=C1Nc2cc(C(F)(F)F)ccc2C1(O)c1cc(Cl)c(Cl)cc1O (configuration not stated) | 107% | – |
| O=C1Nc2cc(Cl)cc(Cl)c2C1(O)c1cc(Cl)ccc1O (configuration not stated) | 117% | – |
